For data set [1], the target named is T1, Growth hormone secretagogue receptor type 1 (Homo sapiens, UniProt Q92847). Put plainly: Agonist activity at human GHS receptor expressed in H4 glioma cells assessed as intracellular calcium concentration by FLIPR assay. It is filed as functional, cell-based. (Calcium assays in cells follow changes in intracellular calcium, usually with a dye or a luminescent sensor.)

Data set [2] has as its target T1, Growth hormone secretagogue receptor type 1. In words: Displacement of [125I]ghrelin from human GHSR1a after 1 hr. In short, it runs like this:
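Membranes (0.5 ug) from RAGE-based GHSR1a-expressing cells incubated 1 h with 0.02 nM [125I]ghrelin in 25 mM Hepes pH 7.2, 10 mM MgCl2, 2 mM EGTA, 0.1% BSA across a 12-point compound dose range; filtration over polyethylenimine-coated GFB plates, scintillation counting; four-parameter logistic fit, Ki via Cheng-Prusoff; typically tested on three separate occasions.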

Data set [3] has as its target Growth hormone secretagogue receptor type 1 (Rattus norvegicus) (UniProt O08725). In words: Agonist activity at GHS receptor in intravenously dosed anesthetized Wistar rat after 15 mins. The class given is functional, organism-based.
Data set [4] is described as follows: Oral bioavailability in dog. The note with it: in vivo. The class given is ADME, organism-based, Canis lupus familiaris.
For another data set, the system named is Canis familiaris. Put plainly: Effect on GH level in Beagle dog at 10 mg/kg, po. The class given is functional, Canis lupus familiaris. The method, boiled down:
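Beagle dogs dosed orally at 10 mg/kg alongside vehicle controls; plasma GH followed to 120 min post-dose, read-out as mean peak GH level in ng/mL.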

A short description of data set [5]: Oral bioavailability in rat. The class given is ADME, organism-based. The note with it: in vivo.

Where only a bound is given, the exact number is not on record here.

These results are taken from ChEMBL document CHEMBL1137507, “Discovery, synthesis, and structure-activity studies of tetrazole based growth hormone secretagogues” (Bioorg Med Chem Lett, 2007).

T1 sequence (Q92847 whole entry): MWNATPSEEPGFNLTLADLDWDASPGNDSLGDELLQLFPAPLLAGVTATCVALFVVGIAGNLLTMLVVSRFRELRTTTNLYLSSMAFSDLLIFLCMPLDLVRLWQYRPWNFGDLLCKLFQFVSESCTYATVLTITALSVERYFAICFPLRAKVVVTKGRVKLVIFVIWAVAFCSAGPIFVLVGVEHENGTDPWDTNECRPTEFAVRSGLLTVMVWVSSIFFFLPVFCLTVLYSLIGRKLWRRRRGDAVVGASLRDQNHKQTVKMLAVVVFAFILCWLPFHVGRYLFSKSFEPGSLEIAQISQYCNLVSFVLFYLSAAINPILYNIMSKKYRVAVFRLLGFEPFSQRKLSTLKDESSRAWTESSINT
Sequence of Growth hormone secretagogue receptor type 1 (Rattus norvegicus) (O08725 whole entry): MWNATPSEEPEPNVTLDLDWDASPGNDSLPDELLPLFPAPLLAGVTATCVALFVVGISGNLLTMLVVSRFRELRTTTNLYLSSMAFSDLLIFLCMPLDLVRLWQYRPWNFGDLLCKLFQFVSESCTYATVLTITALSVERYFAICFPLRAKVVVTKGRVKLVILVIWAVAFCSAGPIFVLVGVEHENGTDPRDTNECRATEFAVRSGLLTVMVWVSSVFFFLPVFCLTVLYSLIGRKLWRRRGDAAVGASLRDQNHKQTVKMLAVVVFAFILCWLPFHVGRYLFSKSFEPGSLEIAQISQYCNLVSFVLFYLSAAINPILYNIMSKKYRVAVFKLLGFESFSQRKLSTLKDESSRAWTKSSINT

In the case of `CC(C)(N)C(=O)N[C@H](COCc1ccccc1)c1nnnn1CCC(=O)NCc1ccccc1`, the EC50 – broadly, the midpoint of the concentration-response curve – in data set [1] is 51 nM. In addition, in data set [2], the inhibition constant Ki (in general, the dissociation constant of the complex between target and ligand, obtained from inhibition or displacement) stood at 1070 nM.

Regarding `COC(=O)C(c1ccccc1)n1nnnc1[C@@H](COCc1ccccc1)NC(=O)C(C)(C)N` (some centres not stated), the EC50 in data set [1] is 20 nM. The same compound displayed a Ki in data set [2] of 470 nM.

For the compound `CC(C)(N)C(=O)N[C@H](COCc1ccccc1)c1nnn(Cc2ccccc2NS(C)(=O)=O)n1`, the concentration giving a half-maximal response (EC50) in data set [1] was 426 nM. For the same compound, the Ki in data set [2] is > 5000 nM.

Consider `CC(C)(N)C(=O)N[C@H](COCc1ccccc1)c1nnn(Cc2cccc(NS(C)(=O)=O)c2)n1`, for which, in data set [1], the EC50 is 868 nM. In addition, the Ki in data set [2] was > 5000 nM.

`CC(C)(N)C(=O)N[C@H](COCc1ccccc1)c1nnn(CCCCC#N)n1`: the EC50 in data set [1] was found to be 1860 nM. Moreover, the Ki in data set [2] is > 5000 nM.

`CC(C)(N)C(=O)N[C@H](COCc1ccccc1)c1nnnn1CCCc1ccccc1`: the EC50 in data set [1] stood at 17 nM. The compound further displayed a Ki in data set [2] of 200 nM.

With `CN(c1ccccc1CCCn1nnnc1[C@@H](COCc1ccccc1)NC(=O)C(C)(C)N)S(C)(=O)=O`, the EC50 in data set [1] turned out to be 14 nM. The affinity in data set [2] corresponds to a Ki of 1720 nM.

`CC(C)(N)C(=O)N[C@H](COCc1ccccc1)c1nnnn1CC1CN(S(C)(=O)=O)c2ccccc21` (some centres not stated): the EC50 in data set [1] was found to be 147 nM. This compound also came in with a Ki in data set [2] of 1590 nM.

As for `CC(C)(N)C(=O)N[C@H](COCc1ccccc1)c1nnn(CC2Cc3ccccc3N2S(C)(=O)=O)n1` (some centres not stated), the EC50 in data set [1] amounted to 546 nM. Further, the Ki in data set [2] is > 5000 nM.

On to `CC(C)(N)C(=O)N[C@H](COCc1ccccc1)c1nnn(CCc2cc3ccccc3n2S(C)(=O)=O)n1`, for which the EC50 in data set [1] came to 150 nM. This compound registered a Ki in data set [2] of 1270 nM.

For `COC(=O)CCn1nnnc1[C@@H](COCc1ccccc1)NC(=O)C(C)(C)N`, the EC50 in data set [1] was 43 nM. The affinity in data set [2], expressed as Ki, was 3380 nM.

On to `CN(c1ccccc1CCCn1nnc([C@@H](COCc2ccccc2)NC(=O)C(C)(C)N)n1)S(C)(=O)=O`, for which, in data set [1], the EC50 turned out to be 107 nM. The same compound registered a Ki in data set [2] of 2390 nM.

For `CC(C)(N)C(=O)N[C@H](COCc1ccccc1)c1nnnn1CCC(=O)NCCCc1ccccc1`, in data set [1], the EC50 is 59 nM. The compound further had a Ki in data set [2] of 820 nM.

Consider `CC(C)(N)C(=O)N[C@H](COCc1ccccc1)c1nnnn1CCC(=O)NCCc1ccccc1`, for which, in data set [1], the EC50 came to 27 nM. Also, the affinity in data set [2] corresponds to a Ki of 780 nM.

On to `CC(C)(N)C(=O)N[C@H](COCc1ccccc1)c1nnnn1CCCCCNC(=O)OCc1ccccc1`, for which the EC50 in data set [1] was found to be 10 nM. Moreover, affinity in data set [2] was put at a Ki of 320 nM.

Regarding `CC(C)(N)C(=O)N[C@H](COCc1ccccc1)c1nnnn1CCc1ccccc1NS(C)(=O)=O`, the EC50 in data set [1] was found to be 67 nM. Moreover, affinity in data set [2] was put at a Ki of 2200 nM.

Consider `CC(C)(N)C(=O)N[C@H](COCc1ccccc1)c1nnnn1CCc1nnn[nH]1`, for which the EC50 in data set [1] was 347 nM. The compound also registered a Ki in data set [2] of 5000 nM.

In the case of `COC(=O)CCCn1nnnc1[C@@H](COCc1ccccc1)NC(=O)C(C)(C)N`, in data set [1], the EC50 worked out at 55 nM. This compound also registered a Ki in data set [2] of 2380 nM.

For `CC(C)(N)C(=O)N[C@H](COCc1ccccc1)c1nnn(Cc2ccc(NS(C)(=O)=O)cc2)n1`, in data set [1], the concentration for a half-maximal effect (EC50) was found to be 986 nM. In addition, the Ki in data set [2] was > 5000 nM.

Regarding `CC(C)(N)C(=O)N[C@H](COCc1ccccc1)c1nnnn1CCCCC#N`, the EC50 in data set [1] was determined as 35 nM. Moreover, the Ki in data set [2] was found to be 3120 nM.

In the case of `CC(C)(N)C(=O)N[C@H](COCc1ccccc1)c1nnn(CC#N)n1`, the EC50 in data set [1] came to 1520 nM. The Ki in data set [2] is > 5000 nM.

Turning to `CC(C)(N)C(=O)N[C@H](COCc1ccccc1)c1nnnn1CCCCCNS(C)(=O)=O`, the EC50 in data set [1] amounted to 75 nM. Also, in data set [2], the Ki is > 5000 nM.

Regarding `CC(C)(N)C(=O)N[C@H](COCc1ccccc1)c1nnnn1Cc1ccccc1`, the EC50 in data set [1] is 99 nM. In data set [2], this compound registered a Ki of 1900 nM.

With `CC(C)(N)C(=O)N[C@H](COCc1ccccc1)c1nnnn1CC#N`, in data set [1], the EC50 was found to be 29 nM. Also, in data set [2], the Ki came to 4170 nM.

Regarding `CCCCNC(=O)CCn1nnnc1[C@@H](COCc1ccccc1)NC(=O)C(C)(C)N`, the EC50 in data set [1] is 42 nM. Further, the affinity in data set [2] corresponds to a Ki of 2190 nM.

In the case of `COC(=O)C(c1ccccc1)n1nnc([C@@H](COCc2ccccc2)NC(=O)C(C)(C)N)n1` (some centres not stated), the EC50 in data set [1] came out at 3170 nM. Besides, the Ki in data set [2] was > 5000 nM.

`CC(C)(N)C(=O)N[C@H](COCc1ccccc1)c1nnnn1Cc1ccc(NS(C)(=O)=O)cc1`: the EC50 in data set [1] was found to be 259 nM. For the same compound, the Ki in data set [2] is > 5000 nM.

Regarding `CC(C)(N)C(=O)N[C@H](COCc1ccccc1)c1nnn(C/C=C/c2ccccc2)n1`, in data set [1], the EC50 turned out to be 517 nM. Also, the Ki in data set [2] was > 5000 nM.

As to `COC(=O)CCn1nnnc1[C@@H](Cc1c[nH]c2ccccc12)NC(=O)C(C)(C)N`, the concentration giving a half-maximal response (EC50) in data set [1] came to 200 nM. The Ki in data set [2] was > 5000 nM.

As to `CC(C)(N)C(=O)N[C@H](COCc1ccccc1)c1nnn(CCc2ccccc2NS(C)(=O)=O)n1`, the EC50 in data set [1] turned out to be 4110 nM. Besides, the Ki in data set [2] amounted to 2660 nM.

For `CC(C)(N)C(=O)N[C@H](COCc1ccccc1)c1nnnn1Cc1cccc(NS(C)(=O)=O)c1`, the EC50 in data set [1] stood at 116 nM. In data set [2], the Ki was > 5000 nM.

With `CC(C)(N)C(=O)N[C@H](COCc1ccccc1)c1nnnn1CCc1cc2ccccc2n1S(C)(=O)=O`, the EC50 in data set [1] was 4 nM. Moreover, the Ki in data set [2] came to 970 nM. The ED50 (commonly the midpoint of the dose-response relation) in data set [3] is > 0.0174 µmol/kg.

As to `CCCCNC(=O)CCCn1nnnc1[C@@H](COCc1ccccc1)NC(=O)C(C)(C)N`, the EC50 in data set [1] was 30 nM. In data set [2], this compound yielded a Ki of 1780 nM.

Take `CC(C)(N)C(=O)N[C@H](COCc1ccccc1)c1nnn(Cc2ccccc2)n1`: the EC50 in data set [1] is 1120 nM. This compound also registered a Ki in data set [2] of 4750 nM.

Regarding `CC(C)(N)C(=O)N[C@H](COCc1ccccc1)c1nnnn1CCC#N`, the bioavailability (as a rule, dose-corrected exposure relative to a reference, in per cent) in data set [4] is 76%; in data set [5], 56%. Further, the EC50 in data set [1] was found to be 30 nM. The compound also showed an Activity with Canis familiaris of 30 ng/mL. In data set [2], this compound returned a Ki of 2940 nM. In data set [3], the ED50 was 0.0085 µmol/kg.

`CCCCNC(=O)CCn1nnnc1[C@@H](CCc1ccccc1)NC(=O)C(C)(C)N`: the EC50 in data set [1] is 49 nM. Moreover, in data set [2], affinity was put at a Ki of 1370 nM.

In the case of `CC(C)(N)C(=O)N[C@H](COCc1ccccc1)c1nnnn1C/C=C/c1ccccc1`, the EC50 in data set [1] amounted to 12 nM. For the same compound, in data set [2], the affinity corresponds to a Ki of 190 nM. Also, in data set [3], the ED50 turned out to be 0.0264 µmol/kg.

Turning to `CC(C)(N)C(=O)N[C@H](COCc1ccccc1)c1nnnn1Cc1ccccc1NS(C)(=O)=O`, the EC50 in data set [1] came out at 390 nM. In addition, in data set [2], the inhibitory constant (Ki) stood at 4450 nM.
